For one experiment, the system named is NSCLC. Description: Compound was tested for the inhibition of non- small cell lung cancer. It counts as functional, cell-based. The note with it: Homo sapiens. The method, boiled down: (§1)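 Human leukemia and solid tumor cells in culture were exposed to compound for 48 h. Viability was scored by trypan blue dye exclusion. IC50 (50% inhibition) was estimated from response curves of three separate experiments.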

For the next experiment, the system named is HL-60. Briefly: Compound was tested for the inhibition of human HL60 Leukemia. It counts as functional, cell-based. In short, it runs like this:
as §1

The subject of another experiment is Glioblastoma cell line. Briefly: Compound was tested for the inhibition of glioblastoma. It counts as functional, cell-based. The note with it: Homo sapiens. The method, boiled down: as §1
Experiment [1] relates to Small cell lung cancer cell line. Briefly: Compound was tested for the inhibition of small cell lung cancer. The note with it: Homo sapiens. It counts as functional, cell-based. The method, boiled down:
as §1

In another experiment the test system is AMML. Description: Compound was tested for the inhibition of AMML (acute myelomonocytic leukemia). It counts as functional, cell-based. The note with it: Homo sapiens. In short, it runs like this: as §1
The next experiment relates to CML/BC. Briefly: Compound was tested for the inhibition of CML/BC(chronic myeloid leukemia, blast crisis). It counts as functional, cell-based. The following applies: Homo sapiens. The method, boiled down: as §1
The test system of experiment [2] is P388. Description: Antitumor activity was determined against the ip implanted P388 leukemia in mice by percent increase in life span at 60 mg/kg (1-5qd treatment schedule) dosage. It counts as functional, Mus musculus. The note with it: route intraperitoneal. In short, it runs like this: (§2)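 DBA/2J mice, 23-33 g, in groups of 6, were inoculated ip with 1×10^6 P388 cells on day 0. Dosing was ip from 24 h on the stated schedules, in 0.9% NaCl with 0.5% Tween-80 (sonicated solution or suspension). Survival was followed daily until death or 45 days. Median T/C was calculated from survivors per NCI protocols, with ILS = (T/C − 1) × 100.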

Experiment [3] relates to P388. Description: Antitumor activity against the ip implanted P388 leukemia in mice expressed as optimal dose (1-5qd treatment schedule) required to produce greatest increase in life span was determined. It counts as functional, Mus musculus. Also on record: unit: mg/kg. In short, it runs like this:
(§3)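 P388 leukemia: 1 × 10^6 cells were given ip on day 0 to DBA/2J mice, groups of 6 (23-33 g). Treatment was ip from 24 h after inoculation, vehicle 0.9% NaCl with 0.5% Tween-80. Mice were observed daily until death or 45 days. Median survival T/C was calculated from survivors per NCI protocols, and ILS = (T/C − 1) × 100. Active range means doses giving ILS ≥25%; optimal dose means greatest ILS.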

Experiment [4] has as its system P388. Briefly: Antitumor activity against the ip implanted P388 leukemia in mice expressed as optimal dose (1,5,9qd treatment schedule) required to produce greatest increase in life span was determined. It counts as functional, Mus musculus. Details: unit: mg/kg. In short, it runs like this: as §3
Experiment [5] deals with P388. Description: Antitumor activity was determined against the ip implanted P388 leukemia in mice by percent median survival rate (treated/control) at 60 mg/kg (1-5qd treatment schedule) dosage; >45.0/11.5. The following applies: route intraperitoneal. It counts as functional, Mus musculus.
The test system of experiment [6] is P388. Description: Antitumor activity was determined against the ip implanted P388 leukemia in mice by change in […] at 300 mg/kg (1 qd treatment schedule) dosage. It counts as functional, Mus musculus. The following applies: route intraperitoneal. In short, it runs like this:
(§4)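 P388 leukemia, 1×10^6 cells implanted ip on day 0 into DBA/2J mice, groups of 6 (wt 23-33 g). Dosing ip started 24 h post-inoculation, vehicle 0.9% NaCl containing 0.5% Tween-80. Animals were observed daily until death or 45 days. Outputs were weight change, median survival T/C from survivors per NCI protocols, and %ILS = (T/C − 1) × 100.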

Experiment [7] relates to P388. Description: Antitumor activity was determined against the ip implanted P388 leukemia in mice by percent median survival rate (treated/control) at 133 mg/kg (treatment of 1,5,9qd schedule) dosage; >45.0/11.5. It counts as functional, Mus musculus. The following applies: route intraperitoneal.
The subject of experiment [8] is P388. Briefly: Antitumor activity was determined against the ip implanted P388 leukemia in mice by percent median survival rate (treated/control) at 300 mg/kg (1 qd treatment schedule) dosage; >45.0/11.0. It counts as functional, Mus musculus. The note with it: route intraperitoneal.
In experiment [9] the test system is P388. Briefly: Antitumor activity was determined against the ip implanted P388 leukemia in mice by 45-day survivors in mice at 60 mg/kg (1-5qd treatment schedule) dosage. The following applies: route intraperitoneal. It counts as functional, Mus musculus. The method, boiled down: as §2
Experiment [10] concerns P388. Description: Antitumor activity was determined against the ip implanted P388 leukemia in mice by percent increase in life span at 300 mg/kg (1 qd treatment schedule) dosage. It counts as functional, Mus musculus. The note with it: route intraperitoneal. The method, boiled down:
as §2

Experiment [11] concerns P388. Briefly: Antitumor activity was determined against the ip implanted P388 leukemia in mice by 45-day survivors in mice at 300 mg/kg (1 qd treatment schedule) dosage. The note with it: route intraperitoneal. It counts as functional, Mus musculus. The method, boiled down:
as §2

In experiment [12] the test system is P388. Briefly: Antitumor activity was determined against the ip implanted P388 leukemia in mice by percent increase in life span at 133 mg/kg (treatment of 1,5,9qd schedule) dosage. It counts as functional, Mus musculus. The following applies: route intraperitoneal. The method, boiled down:
as §2

Experiment [13] deals with P388. Briefly: Antitumor activity was determined against the ip implanted P388 leukemia in mice by change in […] at 60 mg/kg (1-5qd treatment schedule) dosage. It counts as functional, Mus musculus. The note with it: route intraperitoneal. The method, boiled down: as §4
Experiment [14] concerns P388. Description: Antitumor activity was determined against the ip implanted P388 leukemia in mice by change in […] at 133 mg/kg (treatment of 1,5,9qd schedule) dosage. It counts as functional, Mus musculus. The note with it: route intraperitoneal. In short, it runs like this:
as §4

The test system of experiment [15] is P388. Description: Antitumor activity against ip implanted P388 leukemia in mice expressed as active dose range (1,5,9qd treatment schedule) required to produce increase in life span by >25% was determined; Range is 100-167. It counts as functional, Mus musculus. In short, it runs like this:
as §3

In experiment [16] the test system is P388. Description: Antitumor activity was determined against the ip implanted P388 leukemia in mice by range in survival days at 300 mg/kg (1 qd treatment schedule) dosage; Range is 39->45. The following applies: route intraperitoneal. It counts as functional, Mus musculus.
Experiment [17] has as its system P388. Briefly: Antitumor activity against the ip implanted P388 leukemia in mice expressed as optimal dose (1 qd treatment schedule) required to produce greatest increase in life span was determined. It counts as functional, Mus musculus. In short, it runs like this: as §3
The subject of experiment [18] is P388. Description: Antitumor activity was determined against the ip implanted P388 leukemia in mice by 45-day survivors in mice at 133 mg/kg (treatment of 1,5,9qd schedule) dosage. It counts as functional, Mus musculus. The note with it: route intraperitoneal. In short, it runs like this: as §2
Experiment [19] has as its system P388. Briefly: Antitumor activity against ip implanted P388 leukemia in mice expressed as active dose range (1 qd treatment schedule) required to produce increase in life span by >25% was determined; Range is 200-400. It counts as functional, Mus musculus. The method, boiled down: as §3
In experiment [20] the test system is P388. Briefly: Antitumor activity against ip implanted P388 leukemia in mice expressed as active dose range (1-5qd treatment schedule) required to produce increase in life span by >25% was determined; Range is 40-80. It counts as functional, Mus musculus. The method, boiled down: as §3

For the compound `CCCCCCCCCCCCCCCCCCOCC(COP(=O)([O-])OCC[N+](C)(C)C)OC.Nc1ccn([C@@H]2O[C@H](CO)[C@@H](O)[C@@H]2O)c(=O)n1` (stereo not given), the IC50 worked out at 34 µM in the experiment with NSCLC; 0.26 µM with HL-60; 27 µM with Glioblastoma cell line; 38 µM in experiment [1]; 1.35 µM with AMML; 0.25 µM in the experiment with CML/BC.

For `CCCCCCCCCCCCCCCC(=O)OCC(COP(=O)(O)OP(=O)(O)OC[C@H]1O[C@@H](n2ccc(N)nc2=O)[C@@H](O)[C@@H]1O)OC(=O)CCCCCCCCCCCCCCC` (mixture of isomers), the ILS in the experiment on P388 [2] is given as greater than 291; in the experiment on P388 [10], greater than 309; with P388 [12], greater than 291. Also, the Optimal dose in the experiment on P388 [3] was 60 mg; in the experiment on P388 [4] it was 133 mg; in the experiment with P388 [17], 300 mg/kg/day. Also, the T/C with P388 [5], in the experiment on P388 [7] and in the experiment on P388 [8] was greater than 45% each time. Besides, the Weight change in the experiment on P388 [6] is listed as -1.7 g mouse-1; with P388 [13], -3.27 g mouse-1; in the experiment on P388 [14], 0.37 g mouse-1. For the same compound, the Survivors in the experiment with P388 [9] is on record as 6; with P388 [11] it was 4; with P388 [18], 6. Besides, the Active dose range amounted to 100 mg/kg/day in the experiment with P388 [15], 200 mg/kg/day in the experiment on P388 [19] and 40 mg/kg/day in the experiment on P388 [20]. This compound came in with a Range in the experiment on P388 [16] of 39.

By IC50 is commonly meant the concentration needed to halve the response being measured. The T/C is the ratio of treated to control.

(Values after ChEMBL document CHEMBL1123247, “Nucleoside conjugates. 7. Synthesis and antitumor activity of 1-beta-D-arabinofuranosylcytosine conjugates of ether lipids” (J Med Chem, 1986).)
